# From ChEMBL document CHEMBL2346607, “Borrelidin analogues with antimalarial activity: design, synthesis and biological evaluation against Plasmodium falciparum parasites” (Bioorg Med Chem Lett, 2013)
# What was measured:
# Plasmodium falciparum [1] = experiment: Antimalarial activity against Plasmodium falciparum K1 infected in human erythrocytes after 72 hrs by lactate dehydrogenase assay; assay type: functional, organism-based; conditions: K1, 72 h
# In short: (§1)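 In vitro assay against the P. falciparum strains K1 (drug-resistant) and FCR3 (drug-sensitive). The value is reported as an IC50 in ng/mL.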
# Plasmodium falciparum [2] = experiment: Antimalarial activity against Plasmodium falciparum FCR-3 infected in human erythrocytes after 72 hrs by lactate dehydrogenase assay; assay type: functional, cell-based; conditions: FCR-3/Gambia; in short: as §1
# [3] = Selectivity index, ratio of IC50 for human […] cells to IC50 for Plasmodium falciparum FCR-3; assay type: toxicity, cell-based; conditions: […] cells (cytotoxicity) versus Plasmodium falciparum FCR-3, read-out: Ratio IC50
# In short: (§2)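 SI is the MRC-5 cytotoxicity IC50 (ng/mL) divided by the antimalarial IC50 (ng/mL) against the FCR3 or K1 strain. Both IC50s come from the same in vitro test series.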
# [4] = Cytotoxicity against human […] cells after 7 days by MTT assay; assay type: cell-based; conditions: 168 h
# In short: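 Cytotoxicity was tested on MRC-5, a human diploid embryonic cell line. The value is reported as an IC50 in ng/mL.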
# [5] = Selectivity index, ratio of IC50 for human […] cells to IC50 for Plasmodium falciparum K1; assay type: toxicity, cell-based; conditions: MCR5 cells (cytotoxicity) versus Plasmodium falciparum K1, read-out: Ratio IC50; in short: as §2
SMILES,IC50 (Plasmodium falciparum [1]) [ng/mL],IC50 (Plasmodium falciparum [2]) [ng/mL],selectivity ratio [3],IC50 [4] [µg/mL],selectivity ratio [5]
CCOC(=O)[C@@H]1CCC[C@H]1[C@@H]1C/C=C/C=C(/C#N)[C@H](O)[C@@H](C)C[C@H](C)C[C@H](C)C[C@H](C)[C@@H](O)CC(=O)O1,67.8,23.3,939,21.9,323
C[C@@H]1C[C@H](C)C[C@H](C)[C@@H](O)CC(=O)O[C@H]([C@@H]2CCC[C@H]2C(=O)OCCN2CCOCC2)C/C=C/C=C(/C#N)[C@H](O)[C@@H](C)C1,0.62,0.43,604,0.26,419
CC[C@H](C)[C@H](NC(=O)[C@@H]1CCC[C@H]1[C@@H]1C/C=C/C=C(/C#N)[C@H](O)[C@@H](C)C[C@H](C)C[C@H](C)C[C@H](C)[C@@H](O)CC(=O)O1)C(=O)O,18,12,5330,64,3200
C[C@@H]1C[C@H](C)C[C@H](C)[C@@H](O)CC(=O)O[C@H]([C@@H]2CCC[C@H]2C(=O)OCc2cn(CSc3ccccc3)nn2)C/C=C/C=C(/C#N)[C@H](O)[C@@H](C)C1,0.031,0.85,19800,16.8,542000
CCCCSC(=O)[C@@H]1CCC[C@H]1[C@@H]1C/C=C/C=C(/C#N)[C@H](O)[C@@H](C)C[C@H](C)C[C@H](C)C[C@H](C)[C@@H](O)CC(=O)O1,163,170,12,2,12
C[C@@H]1C[C@H](C)C[C@H](C)[C@@H](O)CC(=O)O[C@H]([C@@H]2CCC[C@H]2C(=O)N[C@@H](Cc2ccc(O)cc2)C(=O)O)C/C=C/C=C(/C#N)[C@H](O)[C@@H](C)C1,163,170,197,33.4,206
C[C@@H]1C[C@H](C)C[C@H](C)[C@@H](O)CC(=O)O[C@H]([C@@H]2CCC[C@H]2C(=O)N[C@@H](CC(N)=O)C(=O)O)C/C=C/C=C(/C#N)[C@H](O)[C@@H](C)C1,580,810,> 124,> 1000,> 172
CCN(CC)CCCC(C)Nc1ccnc2cc(Cl)ccc12 (stereo not given) [CHLOROQUINE],–,–,–,18.6,–
C=CCOC(=O)[C@@H]1CCC[C@H]1[C@@H]1C/C=C/C=C(/C#N)[C@H](O)[C@@H](C)C[C@H](C)C[C@H](C)C[C@H](C)[C@@H](O)CC(=O)O1,77.7,39.2,118,4.63,59.6
CC(=O)O[C@H]1CC(=O)O[C@H]([C@@H]2CCC[C@H]2C(=O)O)C/C=C/C=C(/C#N)[C@H](OC(C)=O)[C@@H](C)C[C@H](C)C[C@H](C)C[C@@H]1C,107,120,464,55.7,522
C[C@@H]1C[C@H](C)C[C@H](C)[C@@H](O)CC(=O)O[C@H]([C@@H]2CCC[C@H]2C(=O)N[C@@H](CO)C(=O)O)C/C=C/C=C(/C#N)[C@H](O)[C@@H](C)C1,140,200,> 500,> 1000,> 714
CCCOC(=O)[C@@H]1CCC[C@H]1[C@@H]1C/C=C/C=C(/C#N)[C@H](O)[C@@H](C)C[C@H](C)C[C@H](C)C[C@H](C)[C@@H](O)CC(=O)O1,90.4,78.8,232,18.2,202
C[C@@H]1C[C@H](C)C[C@H](C)[C@@H](O)CC(=O)O[C@H]([C@@H]2CCC[C@H]2C(=O)Sc2ccccc2)C/C=C/C=C(/C#N)[C@H](O)[C@@H](C)C1,107,160,6,0.98,9
C[C@@H]1C[C@H](C)C[C@H](C)[C@@H](O)CC(=O)O[C@H]([C@@H]2CCC[C@H]2C(=O)OCc2cn(-c3cccnc3)nn2)C/C=C/C=C(/C#N)[C@H](O)[C@@H](C)C1,2.9,4.8,86,0.41,143
C[C@@H]1C[C@H](C)C[C@H](C)[C@@H](O)CC(=O)O[C@H]([C@@H]2CCC[C@H]2C(=O)O)CCCCC(C#N)[C@H](O)[C@@H](C)C1 (stereo not given in full),130,130,102,–,102
C[C@@H]1CC[C@H]2[C@@H](C)C(=O)O[C@@H]3O[C@@]4(C)CC[C@@H]1[C@]32OO4 [ARTEMISININ],–,–,7530,45.2,7530
C[C@@H]1C[C@H](C)C[C@H](C)[C@@H](O)CC(=O)O[C@H]([C@@H]2CCC[C@H]2C(=O)NCC(=O)O)C/C=C/C=C(/C#N)[C@H](O)[C@@H](C)C1,21,31,1900,58.9,2850
C[C@@H]1C[C@H](C)C[C@H](C)[C@@H](O)CC(=O)O[C@H]([C@@H]2CCC[C@H]2C(=O)OCCN(C)C)C/C=C/C=C(/C#N)[C@H](O)[C@@H](C)C1,0.31,0.24,750,0.18,581
C[C@@H]1C[C@H](C)C[C@H](C)[C@@H](O)CC(=O)O[C@H]([C@@H]2CCC[C@H]2C(=O)N[C@@H](C)C(=O)O)C/C=C/C=C(/C#N)[C@H](O)[C@@H](C)C1,–,13,4190,–,–
CC(C)SC(=O)[C@@H]1CCC[C@H]1[C@@H]1C/C=C/C=C(/C#N)[C@H](O)[C@@H](C)C[C@H](C)C[C@H](C)C[C@H](C)[C@@H](O)CC(=O)O1,59,72,142,10.2,172
CCCSC(=O)[C@@H]1CCC[C@H]1[C@@H]1C/C=C/C=C(/C#N)[C@H](O)[C@@H](C)C[C@H](C)C[C@H](C)C[C@H](C)[C@@H](O)CC(=O)O1,167,280,12,3.4,20
C[C@@H]1C[C@H](C)C[C@H](C)[C@@H](O)CC(=O)O[C@H]([C@@H]2CCC[C@H]2C(=O)OCc2cn(-c3cnc4ccccc4c3)nn2)C/C=C/C=C(/C#N)[C@H](O)[C@@H](C)C1,0.067,0.079,13400,1.05,15600
COC(=O)[C@@H]1CCC[C@H]1[C@@H]1C/C=C/C=C(/C#N)[C@H](O)[C@@H](C)C[C@H](C)C[C@H](C)C[C@H](C)[C@@H](O)CC(=O)O1,10,10,1460,14.6,1460
C[C@@H]1C[C@H](C)C[C@H](C)[C@@H](O)CC(=O)O[C@H]([C@@H]2CCC[C@H]2C(=O)OCc2cn(-c3ccc(C(=O)O)cc3)nn2)C/C=C/C=C(/C#N)[C@H](O)[C@@H](C)C1,37.8,48.5,209,10.1,267
C[C@@H]1C[C@H](C)C[C@H](C)[C@@H](O)CC(=O)O[C@H]([C@@H]2CCC[C@H]2C(=O)O)C/C=C/C=C(/C#N)[C@H](O)[C@@H](C)C1 [BORRELIDIN],0.93,0.88,228,0.201,216
CCSC(=O)[C@@H]1CCC[C@H]1[C@@H]1C/C=C/C=C(/C#N)[C@H](O)[C@@H](C)C[C@H](C)C[C@H](C)C[C@H](C)[C@@H](O)CC(=O)O1,8,10,1340,12.7,1570
